# Kir21 inh: Kir2.1 (mouse) channel inhibition. P35561. HEK293-Kir2.1, FluxOR thallium flux fluorescence; hits give low values. B-score at 10 µM. 310,000 tested, 0.85% active. AID 1672;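 active means fluorescence ratio B-score at or below minus 3 SD of library scores, with starting-brightness B-score within 2 SD, cut at about -4.2 in these data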;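 further: channel flux triggered by added potassium and thallium sulfate stimulus; B-score of peak minus minimum fluorescence over baseline after thallium stimulus; more negative B-score means stronger Kir2.1 block with less thallium influx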
# TRPC4 agonist: TRPC4 (mouse) channel activation | AID 2237 | Q9QUQ5 | 310,000 tested, 0.49% active | HEK293 TRPC4beta/mu-opioid, Fluo4 calcium fluorescence; hits give high values | B-score at 10 µM;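 active means B-score above 5 SD of library B-scores, and initial fluorescence ratio not above library mean plus 5 SD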;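 further: positive B-score marks a calcium rise read as TRPC4 activation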
#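 Assay system: HEK293 cells stably co-expressing mouse TRPC4beta and mu-opioid receptor / Timing: Fluo4 dye loading 45 min at room temperature, 110 s recording / Signal: Fluo4 calcium-sensitive dye fluorescence, kinetic, 1 Hz baseline / Read-out: integrated baseline-normalised fluorescence ratio, converted to per-well B score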
# TRPC4 PAM: allosteric potentiators of mouse TRPC4 channel. 310,000 tested, 0.42% active. B-score at 10 µM. HEK293 TRPC4beta/mu-opioid, DAMGO EC20, Fluo-4 Ca2+ flux; hits give high values. Q9QUQ5. AID 2227;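 active means B-score of calcium response area above 5 SD of library B-scores, with initial fluorescence ratio within 5 SD of library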;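 further: B-score of integrated fluorescence ratio over time as area under calcium response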
# TRPC4 inh: inhibitors of mouse TRPC4 channel; 300,000 tested, 0.39% active; B-score at 10 µM; Q9QUQ5; HEK293 TRPC4beta/mu-opioid, DAMGO-evoked Fluo4 calcium flux; hits give low values;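 active means B-score over 3 SD under the library average, no early fluorescence shift, positive overall ratio signal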
#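 Material: HEK293 cells with stable TRPC4beta plus mu-opioid receptor expression / Probe or stimulus: DAMGO in two steps, submaximal then maximal / Compound: single concentration per test compound / Technique: kinetic Fluo4 fluorescence imaging of calcium influx / Read-out: per-well B score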
# TRPC6 inh: blocks the mouse TRPC6 cation channel. B-score at 10 µM. Q61143. 310,000 tested, 1.1% active. AID 2553. HEK293-TRPC6, membrane potential dye, ACh-evoked depolarization; hits give low values;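 active means B-score under library mean minus 3 SD, initial fluorescence not abnormally high, positive integrated signal ratio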;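 further: B-score derived from integrated fluorescence ratio over the kinetic read; more negative B-score means stronger inhibition of depolarization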
# Target sequence (Q61143 whole entry, looked up): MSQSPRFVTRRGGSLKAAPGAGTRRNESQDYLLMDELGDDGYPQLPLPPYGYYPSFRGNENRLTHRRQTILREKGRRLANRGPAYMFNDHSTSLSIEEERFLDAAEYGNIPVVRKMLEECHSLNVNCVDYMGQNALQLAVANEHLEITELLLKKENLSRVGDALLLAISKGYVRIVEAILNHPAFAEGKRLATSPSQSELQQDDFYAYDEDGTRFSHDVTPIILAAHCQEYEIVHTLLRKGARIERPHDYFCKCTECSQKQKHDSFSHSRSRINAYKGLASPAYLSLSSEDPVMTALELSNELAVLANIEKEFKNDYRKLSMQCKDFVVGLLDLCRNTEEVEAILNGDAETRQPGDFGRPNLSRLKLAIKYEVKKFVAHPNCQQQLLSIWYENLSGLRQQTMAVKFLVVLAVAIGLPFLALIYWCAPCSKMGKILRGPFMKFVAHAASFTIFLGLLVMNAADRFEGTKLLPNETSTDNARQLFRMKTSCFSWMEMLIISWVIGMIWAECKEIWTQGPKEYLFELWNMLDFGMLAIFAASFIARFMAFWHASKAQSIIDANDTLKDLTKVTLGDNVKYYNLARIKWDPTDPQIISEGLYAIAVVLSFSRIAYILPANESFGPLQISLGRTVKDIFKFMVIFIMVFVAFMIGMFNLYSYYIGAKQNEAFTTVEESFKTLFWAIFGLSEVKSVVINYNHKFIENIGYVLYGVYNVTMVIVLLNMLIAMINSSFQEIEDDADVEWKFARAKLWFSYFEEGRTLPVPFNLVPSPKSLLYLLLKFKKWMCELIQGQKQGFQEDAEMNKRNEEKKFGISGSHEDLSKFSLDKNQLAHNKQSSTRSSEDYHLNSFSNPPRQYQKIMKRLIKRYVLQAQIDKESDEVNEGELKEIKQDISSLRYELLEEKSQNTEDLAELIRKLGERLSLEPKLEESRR
# TRPC6 activator: mouse TRPC6 channel activation | Q61143 | 310,000 tested, 0.13% active | HEK293-TRPC6 membrane potential dye fluorescence; hits give high values | B-score at 10 µM;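 active means B-score of the integrated fluorescence ratio above library mean plus 3 SD, and starting fluorescence ratio within library mean plus 5 SD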;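 further: higher score means more depolarization so channel activation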
# TRPC4 sel inh 2: second selectivity test of TRPC6 inhibitors: effect on mouse TRPC4; shares compounds with TRPC6 inh; HEK293 TRPC4/MOR, membrane potential dye fluorescence; channel activated by saturating DAMGO dose; inhibition, % at 10 µM; 920 tested, 42% active; AID 2776;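 active means compounds whose fluorescence signal differed from control wells by over 3 SD, either direction, in both duplicate plates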
# TRPC4 spec: tests whether TRPC6 inhibitors also affect mouse TRPC4; HEK293 TRPC4/mu-opioid, membrane potential fluorescence; AID 2777; activity change, negative = inhibition, % at 10 µM; 920 tested, 61% active; shares compounds with TRPC6 inh;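 active means rise or fall in signal beyond 3 SD of buffer-only wells in both replicate plates, either sign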;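 further: integrated kinetic ratio of fluorescence range over baseline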
# HEK293 MPD ctr 2-1: parental HEK293 nonspecific activity of TRPC6 inhibitors, second screen | 920 tested, 31% active | parental HEK293 membrane potential dye fluorescence; maximal acetylcholine challenge after compound addition | signal change vs control, % at 10 µM | shares compounds with TRPC6 inh | AID 2779;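 active means membrane potential signal moving either way by over 3 SD of the maximum-effect control, in both duplicate plates, meaning non-specific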
# HEK293 MPD ctr-1: counter-screen for TRPC6 inhibitors: effect in parental HEK293 cells | shares compounds with TRPC6 inh | parental HEK293 membrane potential dye fluorescence | membrane potential signal change, % at 10 µM | 920 tested, 60% active | AID 2780;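 active means membrane potential signal shifting up or down by more than 3 SD of buffer-only wells, on both duplicate plates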
# HEK293 MPD ctr-2: checks TRPC6 modulator effects in parental HEK293 cells. shares compounds with TRPC6 inh. membrane potential dye fluorescence. membrane potential signal change, % at 10 µM. 2,400 tested, 51% active. AID 488924;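 active means membrane potential signal moves up or down beyond 5 SD from buffer-only wells, on both duplicate plates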
# HEK293 MPD ctr 2-2: parental HEK293 nonspecific activity of TRPC6 modulators, second screen | 2,400 tested, 14% active | inhibition, % at 10 µM | AID 488926 | shares compounds with TRPC6 inh | membrane potential dye fluorescence; after compound, maximal acetylcholine stimulation;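 active means membrane potential signal drops by more than 5 SD from the mean control signal, in both duplicate plates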;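 further: plate controls were acetylcholine ECmax control wells for no effect and buffer only wells for full effect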
# TRPC4/MOR mod: selectivity of TRPC6 modulators against mouse TRPC4; shares compounds with TRPC6 inh; 2,400 tested, 69% active; HEK293 TRPC4/mu-opioid, membrane potential fluorescence; AID 488927; percent change from control (negative = decrease, positive = increase), % at 10 µM;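 active means membrane potential signal moved up or down beyond 5 SD of buffer control wells, in both duplicate plates, actives on both sides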;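 further: plate controls were assay buffer wells for no effect and DAMGO maximal-effect wells for full effect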
# TRPC4 ctr inh 2: second selectivity test of TRPC6 modulators against mouse TRPC4 | shares compounds with TRPC6 inh | AID 488928 | inhibition, % at 10 µM | 2,400 tested, 55% active | HEK293 TRPC4/mu-opioid, membrane potential dye fluorescence; stimulated with maximal-effect DAMGO;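 active means drop in membrane potential signal beyond 5 SD of the control wells in both duplicate plates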;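 further: TRPC4 counter screen for TRPC6 hits run under conditions tuned for TRPC6 not TRPC4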
# TRPC6 inh conf: confirmation of mouse TRPC6 inhibitors; shares compounds with TRPC6 inh; 3,300 tested, 43% active; HEK293-TRPC6, membrane potential dye, ACh-evoked depolarization; inhibition, % at 10 µM;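 active means fluorescence ratio falls more than 5 SD below the full-stimulation control mean, in both duplicate runs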;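 further: integrated fluorescence ratio of peak minus minimum over baseline after agonist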
# TRPC6 act conf: mouse TRPC6 activator confirmation. 2,800 tested, 11% active. shares compounds with TRPC6 inh. HEK293-TRPC6 membrane potential dye fluorescence, FDSS. AID 488961. activation, % at 10 µM;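 active means ratio signal rise beyond 5 SD above unstimulated control wells' mean, seen in both duplicate runs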;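 further: plate controls were buffer EC0 wells for no effect and acetylcholine ECmax response for full effect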
# * hit, by the source's call; i = inactive; / = no result given; ! = a repeat was not active. The list is not random: actives were taken first. Their share in the collection is about 2.9%.
SMILES,Kir21 inh,TRPC4 agonist,TRPC4 PAM,TRPC4 inh,TRPC6 inh,TRPC6 activator,HEK293 MPD ctr-2,HEK293 MPD ctr 2-2,TRPC4/MOR mod,TRPC4 ctr inh 2,TRPC6 inh conf,TRPC6 act conf,others
Cn1nc(C(F)(F)F)c(C#N)c1N1CCN(c2ccccc2)CC1,-0.42,i,i,i,i,i,/,/,/,/,/,/,
Nc1ccc2c(c1)C(=O)Cc1ccccc1S2,0.92,i,i,i,i,i,/,/,/,/,/,/,
CCOC(=O)c1cc2c(ccn2C)n1Cc1cc(C)ccc1C,-0.84,i,i,i,i,i,/,/,/,/,/,/,
CC1(c2ccc(OC(F)F)cc2)NC(=O)N(CC(=O)Nc2ccc(F)cc2)C1=O (centres undefined),-0.86,i,i,i,i,i,/,/,/,/,/,/,
CCCCN(C)CCCNC(=O)c1cn(CC)c2ccc(S(=O)(=O)N3CCc4ccccc4C3)cc2c1=O,-2,i,i,i,-6.9*,i,/,/,/,/,i,i,TRPC4 sel inh 2=52%*;TRPC4 spec=-18%*;HEK293 MPD ctr 2-1=i;HEK293 MPD ctr-1=-160%*
COC(=O)c1cccc(NC(=O)CC2NCCNC2=O)c1 (centres undefined),0.44,i,i,i,i,i,/,/,/,/,/,/,
CN(C)CCCn1c(=S)[nH]c2ccccc2c1=O,-0.55,i,i,i,i,i,/,/,/,/,/,/,
O=C(Nc1cccc2ccccc12)/C(=C/c1ccc([N+](=O)[O-])cc1)NC(=O)c1ccccc1,0.13,i,i,i,-6*,i,i,i,i,71%*,58%*,i,
CCN(CC)Cc1cc(Nc2ccnc3cc(Cl)ccc23)ccc1O,-2.5,i,i,i,-5.7*!,i,-184%*,i,-34%*,52%*,i,i,
O=C(c1cccc(-n2cccc2)c1)N1CCN(S(=O)(=O)c2ccccc2)CC1,1.6,i,i,i,-7*,i,/,/,/,/,66%*,i,TRPC4 sel inh 2=i;TRPC4 spec=i;HEK293 MPD ctr 2-1=i;HEK293 MPD ctr-1=i
Cc1ccccc1OCC(=O)N/N=C1\SCC(=O)N1Cc1ccccc1,-0.88,i,i,i,i,i,/,/,/,/,/,/,
Cc1nc(N/N=C/c2ccccc2)nc(N(C)c2ccccc2)c1[N+](=O)[O-],1.7,i,i,i,i,i,/,/,/,/,/,/,
CN1CCN(CCCn2cnc3c(=O)oc4ccccc4c32)CC1,-0.51,i,i,i,-5.1*,i,-269%*,i,-48%*,i,i,i,
O=C(NC1CCN(Cc2ccccc2)CC1)C1COc2ccccc2O1 (centres undefined),-1.4,i,i,i,-5.7*,i,104%*,86%*,12%*,29%*,72%*,/,
COc1cccc(C(=O)OC(C)CN2CCCC2)c1 (centres undefined),0.64,i,i,i,i,i,/,/,/,/,/,/,
CCCn1c2ccccc2c2cnn(CC(=O)NCCCN3CCN(c4ccccc4)CC3)c(=O)c21,-4.6*,i,i,i,-5.3*,i,134%*,i,8.0%*,74%*,i,/,
COc1cc2c(cc1OC)-c1cc3ccc4c(c3c[n+]1CC2)OCO4,-4.3,i,i,i,-7.4*,i,i,91%*,-194%*,37%*,46%*,i,
O=C(c1nc2ccc(Cl)cn2c1CN1CCCC1)N1CCc2ccccc2C1,-1.6,i,i,i,i,i,/,/,/,/,/,/,
COCCNC(=S)N1CCCN(c2nc3cc(C)ccc3cc2C#N)CC1,-2,i,i,i,i,12*,i,i,i,34%*,/,136%*,
COCCNC(=S)N(CCc1c(C)[nH]c2ccc(Cl)cc12)Cc1cccnc1,0.02,i,i,i,-7*,i,/,/,/,/,i,i,TRPC4 sel inh 2=i;TRPC4 spec=i;HEK293 MPD ctr 2-1=i;HEK293 MPD ctr-1=i
Cc1cccc(NC(=O)c2ccc(S(=O)(=O)N3CCN(C)CC3)cc2)c1C,0.63,i,i,i,i,i,/,/,/,/,/,/,
Cc1ccc2c(c1)c1c(n2CC(O)CN2C(=O)CNC2=O)C(=O)CCC1 (centres undefined),-1.8,i,i,i,i,i,/,/,/,/,/,/,
CN1CCc2c1nc1ccccc1c2NC(=O)CN1CCCC1,-0.16,i,i,i,-6.5*,i,-278%*,i,-46%*,46%*,i,i,
O=C(NC(Nc1ncc(S(=O)(=O)c2ccc([N+](=O)[O-])cc2)s1)(C(F)(F)F)C(F)(F)F)c1ccc(Cl)cc1,-6.9*,i,i,i,-8.2*,i,/,/,/,/,68%*,i,TRPC4 sel inh 2=65%*;TRPC4 spec=9.8%*;HEK293 MPD ctr 2-1=i;HEK293 MPD ctr-1=5.0%*
O=C(C1COc2ccccc2O1)N1CCN(c2nc3c(F)cc(F)cc3s2)CC1 (centres undefined),0.19,i,i,i,-8.5*,i,/,/,/,/,i,i,TRPC4 sel inh 2=i;TRPC4 spec=i;HEK293 MPD ctr 2-1=i;HEK293 MPD ctr-1=i
CN=C1c2cc3c(Br)c(OC)ccc3n2CCN1C,1.1,i,i,i,-8.3*,i,/,/,/,/,i,i,TRPC4 sel inh 2=i;TRPC4 spec=-14%*;HEK293 MPD ctr 2-1=10%*;HEK293 MPD ctr-1=-280%*
O=C(COC(=O)c1cc[n+]([O-])cc1)Nc1ccc(Cl)cc1[N+](=O)[O-],-0.72,i,i,i,-6*,i,-168%*,i,-36%*,i,i,i,
